Experimental data published in ChEMBL document CHEMBL3272318, “Antimalarials. 8. Synthesis of amino ethers as candidate antimalarials” (J Med Chem, 1976).
Activity calls are given as the source filed them. The calls are words filed in the database; no cut-off is given here.

Columns and labels:
[1] = tested on: Plasmodium gallinaceum; test: Antimalarial activity against sporozoite stage of Plasmodium gallinaceum infected in chick at 480 mg/kg; assay type: functional, organism-based; parameters: dose 480 mg/kg
In short: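 Prophylactic screen run at the Rane Laboratory (University of Miami) in chicks infected with Plasmodium gallinaceum. Compounds were tested at doses up to 480 mg/kg.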

[2] = species: Mus musculus; test: Toxicity in mouse infected with blood schizont stage of Plasmodium berghei; assay type: organism-based; conditions: in vivo
[3] = tested on: Plasmodium berghei; test: Antimalarial activity against blood schizont stage of Plasmodium berghei infected in mouse at 640 mg/kg; assay type: functional, organism-based; parameters: dose 640 mg/kg

SMILES | Activity [1] | Activity [2] | Activity [3]
CCOC(c1ccc(Cl)cc1)C(C)C1CCNCC1.O=C(O)CCC(=O)O (stereo unspecified) | inactive | Toxic | inactive
CCC(CC1CCNCC1)(OC)c1ccc(Cl)cc1 (stereo unspecified) | inactive | Toxic | inactive
CC(C)(Br)C(=O)c1ccc(-c2ccc(Cl)cc2)cc1 | inactive | Toxic | inactive
COC(c1ccc(Cl)cc1)C(C)C1CCNCC1.Cl (stereo unspecified) | inactive | Toxic | inactive
COC(CC1CCNCC1)c1ccc(Cl)cc1.Cl (stereo unspecified) | inactive | Toxic | inactive
CC1(C2CCN(C(=O)O)CC2)OC1c1ccc(Cl)cc1 (stereo unspecified) | inactive | Toxic | inactive
CCC(CC1CCCNC1)(OC)c1ccc(Cl)cc1 (stereo unspecified) | inactive | Toxic | inactive
CCOC(C)(CC1CCNCC1)c1ccc(Cl)cc1 (stereo unspecified) | inactive | Toxic | inactive
CC(C)(Br)C(=O)c1ccc(Cl)cc1 | inactive | Toxic | inactive
CCOC(C)(Cc1ccc(Cl)cc1)C1CCNCC1.Cl (stereo unspecified) | inactive | Toxic | inactive
CCC(Cc1ccc(Cl)cc1)(OC)C1CCCNC1.O=C(O)CCC(=O)O (stereo unspecified) | inactive | Toxic | inactive
CN1CCC(C2(C)OC2c2ccc(Cl)cc2)CC1.Cc1ccc(S(=O)(=O)O)cc1 (stereo unspecified) | inactive | Toxic | inactive
